Compound activity: PubChem, several laboratories
This is a sample that favours compounds with a hit; in the whole collection about 3% have one here.
SDO1 yeast rescue: growth rescue of sdo1-depleted yeast, primary screen, S. cerevisiae, bone marrow failure model | z-score at 10 µM | S. cerevisiae sdo1-depleted JHY4D growth rescue, OD600 30 h; hits give high values; pdr5 snq2 efflux-pump mutant strain | 140,000 compounds, 0.21% hits;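 active = z-score above 3 at both the 24 hr and the 30 hr optical density reads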;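 note: z-score against mean and SD of all compound wells on the same plate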
BB579 growth dn: growth inhibitors of yeast BB579 in restrictive medium, primary screen, yeast lifespan-shortening project, S. cerevisiae. inhibition, % at 10 µM. AID 804, 2007. 140,000 compounds, 0.51% hits. OD615, 48 h;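 active = inhibition above a set limit, 3 SD over the mean compound inhibition, cut at about 44% in these data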
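System: DeaD yeast strain BB579; buffer or medium: CSMM-D dextrose restrictive medium; technique: OD at 615 nm; schedule: 4 h cell preincubation, 48 h compound exposure, 30 °C humidified; doses: single 10 µM dose; controls: amphotericin B 10 µg/mL, positive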
sEH inhibitor: soluble epoxide hydrolase inhibitors, primary screen, biochemical, human sEH; Bifunctional epoxide hydrolase 2 (Homo sapiens), P34913; inhibition, % at 2 µM; 91,000 compounds, 0.34% hits; recombinant human sEH enzymatic activity assay; AID 707, 2007; in the data active = inhibition above about 80%
Target sequence (P34913 whole entry, looked up): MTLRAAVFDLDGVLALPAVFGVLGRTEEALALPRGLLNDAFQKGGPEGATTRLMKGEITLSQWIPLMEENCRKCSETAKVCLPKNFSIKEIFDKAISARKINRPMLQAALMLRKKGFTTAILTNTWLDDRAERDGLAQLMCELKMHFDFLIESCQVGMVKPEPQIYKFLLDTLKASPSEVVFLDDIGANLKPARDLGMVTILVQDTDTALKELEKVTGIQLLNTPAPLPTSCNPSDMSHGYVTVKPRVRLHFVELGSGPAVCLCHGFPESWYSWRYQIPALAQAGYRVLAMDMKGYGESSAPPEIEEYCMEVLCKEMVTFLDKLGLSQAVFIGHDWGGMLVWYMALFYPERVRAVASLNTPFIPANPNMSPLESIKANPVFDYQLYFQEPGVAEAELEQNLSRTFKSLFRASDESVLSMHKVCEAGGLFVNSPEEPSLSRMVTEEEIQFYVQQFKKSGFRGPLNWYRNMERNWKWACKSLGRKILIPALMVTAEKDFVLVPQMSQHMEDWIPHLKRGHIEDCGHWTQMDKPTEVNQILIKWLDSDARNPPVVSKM
sEH act: soluble epoxide hydrolase activators, primary screen, biochemical, human sEH | Bifunctional epoxide hydrolase 2 (Homo sapiens), P34913 | 91,000 compounds, 0.04% hits | purified human sEH enzymatic activity, activator screen | AID 717, 2007 | activation, % at 2 µM; in the data active = activation above about 37%
Measles CPE: compounds protecting cells from measles virus cytopathic effect, primary screen, measles RdRp inhibitor project, single point, MLSMR library, absorbance; Measles virus-infected cells, CPE protection; protection (pct of control), % at 4 µM; 140,000 compounds, 1.5% hits; in the data active = protection mostly above about 24%, no sharp cut-off; inactive = mostly below about 26%
Yeast lifespan up: compounds extending yeast replicative lifespan, primary screen, S. cerevisiae, OD615; 130,000 compounds, 0.68% hits; S. cerevisiae growth with nicotinamide; deaD strain in restrictive glucose medium; inhibition of the nicotinamide effect, % at 10 µM;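 active = inhibition above a set limit, placed 3 SD over the median of all compounds, cut at about 26% in these data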;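 note: 0% = nicotinamide-treated wells and 100% = cells grown without nicotinamide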
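System: DeaD-strain S. cerevisiae / Buffer or medium: CSMM-D, restrictive glucose (dextrose) synthetic minimal medium / Probe or stimulus: nicotinamide, 1.5 mM, co-present with compound / Compound: one concentration, 10 µM, DMSO 0.25% / Incubation: 48 h compound exposure at 30 °C, humidified / Technique: optical density (absorbance) at 615 nm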
* marks the source's active call; other numbers are inactive results; nt = no result given.

SMILES	SDO1 yeast rescue	BB579 growth dn	sEH inhibitor	sEH act	Measles CPE	Yeast lifespan up
Cc1cc(C=C2C(=O)N(C)C(=S)N(C)C2=O)c(C)n1-c1cccnc1	-0.55	13	nt	nt	4	51*
CC(C)Oc1ccc(C2C(C#N)=C(N)Oc3c2c(=O)oc2ccccc32)cc1 (stereo not given)	-0.49	11	0	4	16	-10
Cc1nc2ccccc2c(=O)n1-c1ccccc1C(F)(F)F	0.97	-24	-2	5	32	-11
CCC(CC)N1CCN(C(=O)Cc2ccccc2)CC1	0.83	-20	-1	4	43*	nt
Fc1ccc(C(OCCN2CCCC2)c2ccc(F)cc2)cc1	0.08	8	nt	nt	4	6
O=C(C1CC(c2ccccc2O)=NO1)N1CCC2(CC1)OCCO2 (stereo not given)	0.02	-16	3	0	2	-1
COc1ccc(C(=O)C(Cc2ccccc2)N(C)C)cc1 (stereo not given)	0.58	-31	1	2	4	-18
CC1(C)C2([N+](=O)[O-])CNCC1([N+](=O)[O-])CNC2	0.08	-32	-5	8	2	nt
CC(NC(=O)Oc1ccccc1)C(c1cccs1)N1CCOCC1 (stereo not given)	-0.49	-24	0	3	17	nt
CCOC(=O)C1(c2ccccc2)CCN(CC(=O)Nc2cccc3ccccc23)CC1	-1.2	-49	nt	nt	8	11
Cc1ccccc1C1=NCC(=O)N(CC(=O)N2CCCCC2)c2sc(C)c(C)c21	-0.25	-32	7	-5	18	0
COc1ccc(C2C(C#N)=C(N)Oc3c2c(=O)oc2ccccc32)cc1Cn1cc([N+](=O)[O-])cn1 (stereo not given)	0.96	-25	2	-1	24*	-17
C[C@@H]1C2C[C@@]34COC(=O)C3=CC=C[C@H]4[C@@]13C[C@H](c1ccoc1)O[C@@H]3O2	-0.32	-18	nt	nt	13	1
CNC(=O)Oc1cccc(-c2cn3cc(OC(=O)NC)ccc3n2)c1	-2	51*	nt	nt	8	-3
CC1(C)CC(=O)C2=C(C1)NC(=O)C21C(C(=O)OC(C)(C)C)=C(N)Oc2ccc(Br)cc21 (stereo not given)	-0.22	-40	3	-1	15	-8
CN1C(=O)C(=Cc2ccc(-c3cccc(Cl)c3)o2)C(=O)N(C)C1=O	-0.17	-17	nt	nt	20*	21
O=c1[nH]c2ccccc2o1	0.81	-3	nt	nt	45*	-1
Cc1cccc(OCC(=O)N2CCN(Cc3ccncc3)CC2)c1	0.66	-16	-18	16	43*	-6
Clc1ccc2c(c1)C(c1ccccc1Cl)=NCc1nnc(N3CCN(CCOc4ccccc4)CC3)n1-2	-1.7	-9	nt	nt	28*	18
Cc1cc(C=C2C(=O)NC(=S)NC2=O)c(C)n1-c1ccc2c(c1)OCO2	-1.6	-39	nt	nt	12	39*
CN1CCc2c(C#N)c(Cl)nc(Cl)c2C1	1.8	-8	nt	nt	11	1
Fc1ccc(C2NCCc3[nH]cnc32)cc1 (stereo not given)	1	-7	nt	nt	25	4
CC(=O)NC1CC2CCCC(C1)N2 (stereo not given)	0.41	-16	1	0	28	-3
Cc1cc(C=C2C(=O)N(C)C(=S)N(C)C2=O)c(C)n1C1CCCC1	-0.56	-5	11	-9	21	14
CCN(CC)C(=O)c1ccc(N2C(=O)C3CC=C(Cl)CC3C2=O)cc1 (stereo not given)	0.06	-2	nt	nt	3	26*
SMILES	SDO1 yeast rescue	BB579 growth dn	sEH inhibitor	sEH act	Measles CPE	Yeast lifespan up
CCCN1C2CCCC1CC(NC(C)=O)C2 (stereo not given)	0.86	-30	-16	18	49*	-10
Cc1nn(Cc2ccccc2)c(Cl)c1C(=O)OC(C)C(=O)Nc1ccc(F)cc1Cl (stereo not given)	-1.1	-14	nt	nt	7	-2
O=C1NC(=O)N(CCC2=CCCCC2)C(=O)/C1=C/c1ccc(O)cc1	0.45	-40	nt	nt	26	41*
CC#CP(=O)(OC)C(O)(CF)c1ccccc1 (stereo not given)	0.56	-20	nt	nt	5	3
COc1ccc(/C=C2\C(=O)NC(=O)N(CCC3=CCCCC3)C2=O)c(OC)c1	1.4	-21	nt	nt	5	19
CCCC(C)C1(CC)C(=O)NC(=Nc2ccc(OC)cc2)NC1=O (stereo not given)	0.48	-13	nt	nt	16	0
CNC(=O)Oc1ccc(-c2cn3cc(Cl)ccc3n2)cc1	1.1	-20	nt	nt	13	-5
OC(c1ccc(F)cc1)C(c1ccccc1)N1CCOCC1 (stereo not given)	0.01	-33	6	-4	39*	-2
CN1C2CCC1/C(=C/c1ccccn1)C(=O)/C2=C\c1ccccn1	-1.2	-31	nt	nt	0	37*
COc1ccc(C(=O)C(C)(C)NO)cc1	1.6	52*	-5	5	8	9
Cc1cc(C=C2C(=O)NC(=O)NC2=O)c(C)n1-c1ccc2c(c1)OCO2	0.17	-19	nt	nt	14	-4
CCCCn1c(=O)c(C(=O)Nc2ccsc2C(=O)OC)c(O)c2ccccc21	-0.55	-48	nt	nt	10	5
C=CCn1c(O)c(C(C)=NCCc2ccccc2)c(=O)[nH]c1=O	-0.47	-18	-10	9	24*	-9
CCOc1ccc(/C=C2/C(=O)NC(=O)N(CCc3ccc(F)cc3)C2=O)cc1	0.11	-13	nt	nt	4	49*
Cc1c2ccncc2c(C)c2c1[nH]c1ccccc12	-1.8	100*	nt	nt	0	-8
Cc1nc2ccccc2c(=O)n1-c1ccc(F)cc1	0.3	-92	nt	nt	31*	-11
CC(=O)N1N=C2C3CCN(CC3)C2C1c1ccccc1 (stereo not given)	1.4	5	-13	14	nt	-10
COc1cc(/C=C2\C(=O)NC(=O)N(CCc3ccc(F)cc3)C2=O)ccc1O	-0.14	2	nt	nt	11	12
CCCN(CC#CCOc1ccc(OC)cc1)CCC	0.15	-7	-13	13	37*	-9
O=C(Nc1cccc2ccccc12)c1nn(C23CC4CC(CC(C4)C2)C3)cc1Br	-0.72	-38	-11	10	38*	-14
CN(C)C1(c2nnnn2CCOC(=O)Nc2ccc(Cl)cc2)CCCCC1	-1.1	-12	12	-8	3	66*
Cc1cc(OCc2ccc([N+](=O)[O-])cc2)c2c3c(c(=O)oc2c1)CCCC3	-0.05	-12	-4	4	46*	-5
O=c1[nH]c(=O)n(CCC2=CCCCC2)c(O)c1C=NCCN1CCNCC1	-0.98	-46	14	-14	35*	-2
